Assay results pooled from the literature.
Protocols differ between the studies behind these lines.
Target: Tyrosine-protein kinase Srms (SRMS, Homo sapiens, UniProt Q9H3Y6)

Structure (SMILES)	test	conditions	quantity	value
N#CC1(c2ccccn2)CCN(Cc2cc(C(=O)O)c(=O)n3ccccc23)CC1	cell-free assay, competition with immobilised ligand	1 µM	remaining binding	93%
COc1ncccc1-c1cnn2ccc(N3CCN(C(=O)OC(C)C)CC3)nc12	binding, competition with immobilised ligand	1 µM	remaining binding	78%
Cn1cncc1[C@@](O)(COc1ccc(C#N)cc1-c1ccc(OC(F)(F)F)cc1)c1ccc(C#N)cc1	cell-free assay, competition with immobilised ligand	1 µM	remaining binding	100%
Cn1cc(-c2cccc(N3CCc4c(sc5c4CC(C)(C)C5)C3=O)c2CO)cc(Nc2ccncn2)c1=O	enzyme activity, inhibitor	1 µM	inhibition	-3%
Cc1nn(C)cc1-c1nc2c(N3CCN(Cc4ccc(Cl)cc4)CC3)c(Cl)cnc2[nH]1	binding, competition with immobilised ligand	1 µM	remaining binding	100%
Nc1ncc(-c2nc(N3CCOCC3)nc(N3CCOCC3)n2)c(C(F)F)n1	cell-free assay, competition with immobilised ligand	10 µM	remaining binding	88%
Cn1cc(-c2cc(F)cc(N3CCn4c(cc5c4CCCC5)C3=O)c2CO)cc(Nc2ccc(N3CCN(C4COC4)CC3)cn2)c1=O	enzyme activity, inhibitor	0.1 µM	inhibition	17%
O=c1[nH]c2ccccc2n1C1CCN(Cc2ccc(-c3[nH]c4cc5ncnc5cc4nc3-c3ccccc3)cc2)CC1	cell-free assay	0.5 µM	remaining signal	93.1%
